Most compounds without a hit are left out; they make up all but 1.8% or so of the library.
M4 ag – agonists of human muscarinic M4 receptor (CHRM4) | activation, % at 3 µM | P08173 | AID 624127 | CHO-K1 hM4/Gqi5, Fluo-8 calcium fluorescence; vehicle 0%, full acetylcholine response 100% | 360,000 tested, 0.14% active;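 active means activation above the run mean over all test wells plus 3 SD, cut at about 32% in these data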;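 further: peak over basal fluorescence ratio per well then scaled between controls; 0% = DMSO wells and 100% = acetylcholine at EC100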
CHRM5 PAM – potentiates acetylcholine response at human M5 receptor; P08912; CHO-K1 hM5, Fluo-8 calcium, ACh EC20 PAM; 0% = ACh EC20, 100% = ACh EC100; activation, % at 3 µM; 360,000 tested, 0.3% active; AID 624038;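 active means activation above the run cutoff, the mean activation of all test compounds plus 3 SD, cut at about 18% in these data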
Target sequence (P08912 whole entry, looked up): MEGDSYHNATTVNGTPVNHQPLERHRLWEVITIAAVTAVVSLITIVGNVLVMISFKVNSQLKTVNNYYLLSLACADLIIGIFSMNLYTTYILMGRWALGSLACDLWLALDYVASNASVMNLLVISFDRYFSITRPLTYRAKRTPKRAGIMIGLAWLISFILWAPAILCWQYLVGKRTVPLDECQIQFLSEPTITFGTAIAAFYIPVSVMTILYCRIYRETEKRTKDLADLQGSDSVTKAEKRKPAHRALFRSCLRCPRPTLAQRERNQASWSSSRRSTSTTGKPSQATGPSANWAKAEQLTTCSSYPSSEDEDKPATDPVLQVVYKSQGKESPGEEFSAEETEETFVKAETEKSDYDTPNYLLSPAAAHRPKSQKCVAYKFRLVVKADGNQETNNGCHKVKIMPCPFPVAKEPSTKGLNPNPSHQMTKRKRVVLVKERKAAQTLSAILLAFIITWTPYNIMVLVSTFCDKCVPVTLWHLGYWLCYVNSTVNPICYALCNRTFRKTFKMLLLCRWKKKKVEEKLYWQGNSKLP
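Assay system – human M5 receptor in CHO-K1 cells · Read-out – % activation, ACh-normalized · Technique – Fluo-8 calcium fluorescence · Dosing – single-point, 3 µM nominal · Incubation – Fluo-8 loading 80 min at 37 °C plus 30 min room temperature · Repeats – singlicate, one well per test compound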
CHRM4 PAM – positive allosteric modulators of human muscarinic M4 receptor. CHO-K1 hM4/Gqi5, Fluo-8 calcium fluorescence, ACh EC20; 0% = ACh EC20, 100% = maximal ACh. activation, % at 3 µM. P08173. 360,000 tested, 0.4% active;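 active means activation above its plate's cutoff, the mean activation of sample wells plus 3 SD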
CHRM4 antagonist – CHRM4 antagonism in calcium assay; P08173; CHO-hM4 cells, ACh EC80, Fluo-8 calcium fluorescence; inhibition, % at 3 µM; 360,000 tested, 0.73% active; AID 624125;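 active means inhibition above its plate's cutoff, the mean inhibition of sample wells plus 3 SD, cut at about 27% in these data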;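 further: 0% = acetylcholine EC80 with DMSO and 100% = DMSO without agonist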
M5 antag – CHRM5 antagonism in calcium assay; P08912; CHO-hM5 cells, Fluo-8 calcium fluorescence, ACh EC80; inhibition, % at 3 µM; 360,000 tested, 0.59% active;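 active means inhibition above a per-plate cutoff, the mean of that plate's test compounds plus 3 SD, cut at about 27% in these data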;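 further: 0% = acetylcholine EC80 with DMSO and 100% = DMSO without agonist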
M5 ag – agonists of human muscarinic M5 receptor (CHRM5). CHO-K1 hM5 cells, Fluo-8 calcium fluorescence; 0% DMSO wells, 100% maximal acetylcholine response. activation, % at 3 µM. 360,000 tested, 0.19% active. AID 624037;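 active means activation above the run's mean over test compounds plus 3 SD, cut at about 23% in these data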;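 further: signal is peak over basal fluorescence ratio across the kinetic read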
* = called active by the depositor.

SMILES	M4 ag	CHRM5 PAM	CHRM4 PAM	CHRM4 antagonist	M5 antag	M5 ag
C#CCN(C)CC/C=C1\c2ccccc2CSc2ccccc21	-2	-41	-15	32*	37*	-15
CCOc1ccc(CCNC(=O)CCc2nnc3ccc(N4CCCCC4)nn23)cc1OCC	0	-9	-10	32*	6	-5
CCN(c1ccccc1)S(=O)(=O)c1ccc2c(c1)N(C(C)=O)CCS2	2	-2	0	9	9	-8
CN(C)CC/C=C1/c2cc(F)ccc2Sc2ccc(Cl)cc21	4	-29	-16	96*	99*	-19
CCc1nc2ccc(C(=O)NCCNC(C)=O)cn2c1N(CCC(C)C)CCN(C)C	0	-2	1	5	9	-1
CN(C(=O)COC(=O)Cc1c(F)cccc1Cl)c1c(N)n(Cc2ccccc2)c(=O)[nH]c1=O	2	-1	-1	-3	-2	5
O=C(COC(=O)c1ccccn1)NC12CC3CC(CC(C3)C1)C2	1	7	11	30*	4	1
Cc1ccc(Nc2nc(NCc3ccccc3)nc3ccsc23)c(C)c1	39*	-23	-15	57*	32*	12
Cc1cccc(-n2cnc3sc(C)c(C)c3c2=O)c1	0	-11	0	0	35*	-8
Cc1noc(C)c1COc1ccc(CC(=O)NCCc2ccccn2)cc1	1	4	-3	7	0	-4
CCOC(=O)N1CCC(NC(=O)c2cc3c(-c4cccc(OC)c4)nn(C)c3s2)CC1	0	10	19*	-5	-8	-6
Cn1nc(C(=O)NCCN2CCOCC2)c2ccccc2c1=O	1	-3	-4	9	-3	-2
O=[N+]([O-])c1cccc(OCCCN2CCC(Cc3ccccc3)CC2)c1	14	-32	-17	38*	6	-25
Cc1c(C(=O)N2CCC(C)(C(=O)NS(=O)(=O)C3CC3)C2)oc2ccccc12 (stereo unspecified)	1	2	17*	-8	4	-1
Cc1sc2ncnc(N3CCC(C(=O)N(C)CC(=O)Nc4ccccc4Cl)CC3)c2c1C	20	-16	-2	11	-1	-1
CC(Oc1ccc(Br)cc1)C(=O)Nc1ccc(S(=O)(=O)N(C)C2CCN(C)CC2)cc1 (stereo unspecified)	96*	-14	-11	31*	26	62*
Cc1noc(C)c1NC(=O)Nc1ccc2c(c1)C(=O)N([C@H](C)CO)C[C@H](C)[C@@H](CN(C)S(=O)(=O)c1c(C)noc1C)O2	1	10	20	-11	-1	0
CCN1CCCC1CNC(=O)c1ccc(Sc2ccccc2Cl)c([N+](=O)[O-])c1 (stereo unspecified)	4	-29	-26	97*	7	-14
Cc1nnsc1C(=O)NC1CCCc2c1cnn2-c1ccccc1F (stereo unspecified)	10	-9	-1	3	8	6
CS(=O)CSc1nc2c(cc1C#N)CCCC2 (stereo unspecified)	1	-24	-16	58*	22	-4
O=[N+]([O-])c1ccc(C[n+]2cccc3c4ccccc4ccc32)cc1	1	3	-5	0	14	-8
CCc1cc(C(=O)OC)c(NC(=O)c2ccoc2C)s1	0	8	9	6	-9	1
O=C(Oc1ccc(Br)cc1C(=S)N1CCCC1)c1ccccc1Cl	0	20*	6	2	-17	-7
CCN(CC)CCNC(=O)Cn1ncc2ccccc2c1=O	0	20*	18	0	-11	8
CCn1c(SCC(=O)c2cc(OC)ccc2OC)nnc1C(C)C	1	7	19*	-12	-9	-7
SMILES	M4 ag	CHRM5 PAM	CHRM4 PAM	CHRM4 antagonist	M5 antag	M5 ag
CC(C)NC(=O)N[C@H]1C=C[C@H](CC(=O)NCc2ccc(Oc3ccccc3)cc2)O[C@@H]1CO	3	5	6	-12	-11	-1
COc1ccc(-n2ccnc2CN2CCN(C3CCCC3)C(CCO)C2)cc1 (stereo unspecified)	0	0	-5	0	1	-1
COc1cc(C=C2C(=O)C=CC2=O)ccc1O	0	7	-4	31*	-2	4
COc1cc(OC)c(/C=N/NC(=O)Cn2nc([N+](=O)[O-])cc2C)c(OC)c1	1	4	12*	-15	-3	0
O=C(NCC(=O)N1CCOCC1)c1ccc(Br)o1	0	-3	-1	-11	-6	-2
O=C(CCC1CCN(Cc2ccccc2O)CC1)NC1CC1	0	21*	-3	-5	-11	-6
C1CC2CN(c3nc4nonc4nc3N3CCSCC3)CCN2C1 (stereo unspecified)	1	-5	-10	9	0	-8
CCCCn1nnnc1C(c1ccnc2ccccc12)N1CCN(C/C=C/c2ccccc2)CC1 (stereo unspecified)	1	-22	-14	23	37*	-8
C[C@@H]1CC[C@]2(O[C@H](CCO)C[C@@H](O)[C@@H]2O)O1	-1	25*	14	-2	-2	4
COc1ccc(Cn2cc(CN3CCc4onc(-c5ccc(Br)cc5)c4C3=O)nn2)cc1	16	-10	-9	-6	8	2
CC(C)OC(=O)N(C)C[C@@H]1OCc2cn(nn2)CCCC(=O)N([C@@H](C)CO)C[C@H]1C	0	1	5	-14	-7	2
CCCOc1ccc(C(=O)NNC(=S)NC(=O)c2cccs2)cc1	110*	-17	-16	63*	42*	72*
CC(=O)N1N=C(c2ccc(Cl)cc2)OC1c1ccc(C(C)C)cc1 (stereo unspecified)	1	33*	2	-16	-8	6
COc1ccc(NC(=O)C2CCN(c3nc(-c4ccc(OC)cc4)no3)CC2)cc1	2	0	-1	-5	-2	1
COc1ccc(-c2csc(NCCc3nc4cc(Cl)c(Cl)cc4n3CCCO)n2)cc1	9	-8	0	10	4	-2
COC(=O)[C@@]12C[C@@H](CC(=O)N3CCCCC3)C(=O)N(CCc3ccc(OC)c(OC)c3)C1=CCC(C)(C)C2	6	-4	12	2	6	0
CC(C)(C)c1ccc(-c2cn(-c3ccc(Br)cc3)c3[n+]2CCCS3)cc1	3	-20	-19	50*	58*	-11
C=CCc1c(C)[nH]c(=O)[nH]c1=O	2	-4	9	-14	4	-2
COc1ccc(C2=NNC(=O)CC2)cc1	1	24*	0	-5	-10	3
Clc1ccccc1OCCNc1nc(NCC2CC2)nc2ccsc12	15	-18	-9	13	30*	4
CC(=O)c1cccc(CN(C)CC2CCCN(CCc3ccccc3C)C2)c1 (stereo unspecified)	2	-33	-16	88*	81*	-23

From PubChem
